# Activity calls are given as the source filed them. The rule behind the calls is not given here.
# Tested on: not listed separately
# Test: Binding affinity to 5'-FAM/3'-TAMRA labeled c-MYC 22-mer G-quadruplex DNA (unknown origin) at 4 uM in presence of 26-mer duplex DNA by TR-FRET assay
# Conditions: not given
row,Activity,Structure (SMILES)
1,inactive,N=C(N)c1ccc(/N=N/Nc2cccc(C#Cc3ccccn3)c2)cc1

# Tested on: not listed separately
# Test: Stabilization of c-MYC Pu27 G-quadruplex DNA (unknown origin) assessed as inhibition of Taq polymerase-mediated polymerization/extension of Pu27 and Pu27rev oligomers at 25 uM preincubated for 6 hrs followed by Taq polymerase addition by PCR stop assay
# Conditions: not given
# How it was run: (§1)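 Each 25 µL PCR mix held 1x buffer, 5 µM template (Pu27, Pu27-13,14 or Pu-mutant) and 5 µM Pu27rev, plus ligand at various concentrations, and was held at 4 °C for 6 h. Then 200 µM dNTPs and 5 U Taq were added. Cycling: 94 °C 3 min, then 20 cycles of 94 °C 30 s, 58 °C 30 s and 72 °C 30 s. Reactions without compound served as control.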
row,Structure (SMILES),inhibition
1,C[n+]1ccc(-c2c3nc(c(-c4cc[n+](C)cc4)c4ccc([nH]4)c(-c4cc[n+](C)cc4)c4ccc([nH]4)c(-c4cc[n+](C)cc4)c4nc2C=C4)C=C3)cc1,Active

# Tested on: not listed separately
# Test: Stabilization of c-MYC template Pu27-13,14 mutant DNA (unknown origin) assessed as inhibition of Taq polymerase-mediated polymerization/extension of Pu27-13,14 mutant and Pu27rev oligomers at 10 uM preincubated for 6 hrs followed by Taq polymerase addition by PCR stop assay
# Conditions: not given
# How it was run: as §1
row,Structure (SMILES),inhibition
1,C[n+]1ccc(-c2c3nc(c(-c4cc[n+](C)cc4)c4ccc([nH]4)c(-c4cc[n+](C)cc4)c4ccc([nH]4)c(-c4cc[n+](C)cc4)c4nc2C=C4)C=C3)cc1,Active

# Tested on: not listed separately
# Test: Stabilization of c-MYC template Pu27 mutant DNA (unknown origin) assessed as inhibition of Taq polymerase-mediated polymerization/extension of Pu27 mutant and Pu27rev oligomers at 10 uM preincubated for 6 hrs followed by Taq polymerase addition by PCR stop assay
# Conditions: not given
# How it was run: as §1
row,Structure (SMILES),inhibition
1,C[n+]1ccc(-c2c3nc(c(-c4cc[n+](C)cc4)c4ccc([nH]4)c(-c4cc[n+](C)cc4)c4ccc([nH]4)c(-c4cc[n+](C)cc4)c4nc2C=C4)C=C3)cc1,Active

# Target: Telomerase reverse transcriptase (Homo sapiens) (UniProt O14746)
# Test: Inhibition of telomerase activity in human MDA-MB-231 cells using amplifour TS primer preincubated for 48 to 72 hrs followed by primer addition measured after 30 mins by fluorescence plate reader analysis relative to control
# Assay type: cell-based
# Conditions: not given
# How it was run: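 MDA-MB-231 cells, 2 × 10⁵ per T-25 flask, were treated the next morning with vehicle or compound at 0.5×, 1×, 2× or 4× GI50. After 48 or 72 h they were lysed in CHAPS buffer with RNase inhibitor on ice for 30 min. Lysate (1000 cell-equivalents) went into a fluorescent TRAP reaction at 30 °C for 30 min. TPG units were taken against an internal standard, and inhibition was expressed relative to untreated cells.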
# Sequence of Telomerase reverse transcriptase (Homo sapiens) (O14746 whole entry): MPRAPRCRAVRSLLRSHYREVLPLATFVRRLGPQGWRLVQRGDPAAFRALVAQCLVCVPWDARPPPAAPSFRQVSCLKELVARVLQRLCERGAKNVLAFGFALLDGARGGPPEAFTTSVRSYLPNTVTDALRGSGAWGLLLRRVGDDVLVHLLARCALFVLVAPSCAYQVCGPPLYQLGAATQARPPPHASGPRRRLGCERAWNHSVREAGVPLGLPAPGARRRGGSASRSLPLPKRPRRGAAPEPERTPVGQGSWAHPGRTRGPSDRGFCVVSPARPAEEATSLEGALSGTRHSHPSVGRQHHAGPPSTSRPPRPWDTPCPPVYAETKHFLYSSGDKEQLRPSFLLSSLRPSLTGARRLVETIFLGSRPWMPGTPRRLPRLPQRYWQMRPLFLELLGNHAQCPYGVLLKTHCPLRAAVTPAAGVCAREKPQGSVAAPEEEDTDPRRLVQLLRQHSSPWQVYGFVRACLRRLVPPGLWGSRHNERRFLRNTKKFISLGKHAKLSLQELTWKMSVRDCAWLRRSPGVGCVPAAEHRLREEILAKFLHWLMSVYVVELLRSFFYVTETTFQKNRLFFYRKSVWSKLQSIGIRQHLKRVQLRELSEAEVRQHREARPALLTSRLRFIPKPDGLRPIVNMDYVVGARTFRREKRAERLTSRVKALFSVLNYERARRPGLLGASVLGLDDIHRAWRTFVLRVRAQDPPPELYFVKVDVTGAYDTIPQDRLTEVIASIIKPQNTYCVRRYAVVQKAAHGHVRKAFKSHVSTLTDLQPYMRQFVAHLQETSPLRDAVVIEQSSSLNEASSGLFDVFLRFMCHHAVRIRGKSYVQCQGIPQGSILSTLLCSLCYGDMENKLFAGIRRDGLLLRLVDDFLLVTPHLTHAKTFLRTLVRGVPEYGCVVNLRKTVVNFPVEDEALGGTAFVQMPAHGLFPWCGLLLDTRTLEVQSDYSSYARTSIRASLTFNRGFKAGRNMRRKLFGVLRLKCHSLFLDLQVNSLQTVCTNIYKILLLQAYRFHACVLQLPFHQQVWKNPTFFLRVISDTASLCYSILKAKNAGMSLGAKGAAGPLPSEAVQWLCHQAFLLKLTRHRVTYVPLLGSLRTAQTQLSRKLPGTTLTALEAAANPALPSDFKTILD
row,Structure (SMILES),inhibition
1,C[n+]1ccc(-c2c3nc(c(-c4cc[n+](C)cc4)c4ccc([nH]4)c(-c4cc[n+](C)cc4)c4ccc([nH]4)c(-c4cc[n+](C)cc4)c4nc2C=C4)C=C3)cc1,Dose-dependent effect

# Tested on: MDA-MB-231
# Test: Binding affinity to c-MYC G-quadruplex DNA in human MDA-MB-231 cells assessed as inhibition of c-MYC protein expression at 22.3 uM incubated for 6 hrs by Western blot analysis relative to control
# Assay type: cell-based
# Conditions: not given
# How it was run: (§2)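 MDA-MB-231 cells were grown in DMEM with 10% heat-inactivated FBS at 37 °C and 5% CO2, then treated with DMSO vehicle or compound for 2, 6 or 24 h. Cells were washed in PBS and lysed in RIPA buffer with protease inhibitors. Blots were probed with anti-c-MYC (1:1000) and HRP anti-rabbit IgG (1:10,000), with β-actin as loading control. Band density is given as percent of vehicle at each time point.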
row,Structure (SMILES),inhibition
1,C[n+]1ccc(-c2c3nc(c(-c4cc[n+](C)cc4)c4ccc([nH]4)c(-c4cc[n+](C)cc4)c4ccc([nH]4)c(-c4cc[n+](C)cc4)c4nc2C=C4)C=C3)cc1,40%

# Tested on: MDA-MB-231
# Test: Binding affinity to c-MYC G-quadruplex DNA in human MDA-MB-231 cells assessed as inhibition of c-MYC protein expression at 22.3 uM incubated for 24 hrs by Western blot analysis relative to control
# Assay type: cell-based
# Conditions: not given
# How it was run: as §2
row,Structure (SMILES),inhibition
1,C[n+]1ccc(-c2c3nc(c(-c4cc[n+](C)cc4)c4ccc([nH]4)c(-c4cc[n+](C)cc4)c4ccc([nH]4)c(-c4cc[n+](C)cc4)c4nc2C=C4)C=C3)cc1,92%

# Tested on: MDA-MB-231
# Test: Binding affinity to c-MYC G-quadruplex DNA in human MDA-MB-231 cells assessed as inhibition of c-MYC protein expression at 111.5 uM incubated for 24 hrs by Western blot analysis relative to control
# Assay type: cell-based
# Conditions: not given
# How it was run: as §2
row,Structure (SMILES),inhibition
1,C[n+]1ccc(-c2c3nc(c(-c4cc[n+](C)cc4)c4ccc([nH]4)c(-c4cc[n+](C)cc4)c4ccc([nH]4)c(-c4cc[n+](C)cc4)c4nc2C=C4)C=C3)cc1,100%

# Tested on: not listed separately
# Test: Binding affinity to wild type c-MYC 24-mer G-quadruplex DNA (unknown origin) at 4:1 ligand:DNA molar ratio by isothermal titration calorimetry
# Conditions: not given
row,Activity,Structure (SMILES)
1,Active,C#Cc1ccccc1N/N=N/c1ccc(C(=N)N)cc1
2,Active,C#Cc1cccc(N/N=N/c2ccc(C(=N)N)cc2)c1

# Tested on: not listed separately
# Test: Binding affinity to 5'-FAM/3'-TAMRA labeled c-MYC 22-mer G-quadruplex DNA (unknown origin) assessed as change in melting temperature at 4 uM after 12 hrs by TR-FRET assay
# Conditions: not given
# How it was run: (§3)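 Dual-labeled FAM/TAMRA oligos diluted to 800 nM in 60 mM potassium cacodylate (pH 7.2), annealed 10 min at 85 °C and cooled to room temperature. Mixed 1:1 with ligand at […] in the same buffer. Equilibrated at least 12 h at 4 °C. ΔT1/2 taken as melting temperature with minus without ligand, in triplicate, averaged.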
row,ΔTm,Structure (SMILES)
1,9.7 °C,N=C(N)c1ccc(/N=N/Nc2cccc(C#Cc3ccccn3)c2)cc1
2,7 °C,C#Cc1ccccc1N/N=N/c1ccc(C(=N)N)cc1
3,8.2 °C,C#Cc1cccc(N/N=N/c2ccc(C(=N)N)cc2)c1

row,Structure (SMILES),ΔTm
1,C[n+]1ccc(-c2c3nc(c(-c4cc[n+](C)cc4)c4ccc([nH]4)c(-c4cc[n+](C)cc4)c4ccc([nH]4)c(-c4cc[n+](C)cc4)c4nc2C=C4)C=C3)cc1,24.1 °C

# Tested on: not listed separately
# Test: Binding affinity to 5'-FAM/3'-TAMRA labeled F21T 21-mer G-quadruplex DNA (unknown origin) assessed as change in melting temperature at 4 uM after 12 hrs by TR-FRET assay
# Conditions: not given
# How it was run: as §3
row,ΔTm,Structure (SMILES)
1,7.3 °C,N=C(N)c1ccc(/N=N/Nc2cccc(C#Cc3ccccn3)c2)cc1
2,< 5 °C,C#Cc1ccccc1N/N=N/c1ccc(C(=N)N)cc1
3,< 5 °C,C#Cc1cccc(N/N=N/c2ccc(C(=N)N)cc2)c1

row,Structure (SMILES),ΔTm
1,C[n+]1ccc(-c2c3nc(c(-c4cc[n+](C)cc4)c4ccc([nH]4)c(-c4cc[n+](C)cc4)c4ccc([nH]4)c(-c4cc[n+](C)cc4)c4nc2C=C4)C=C3)cc1,< 5 °C

# Tested on: not listed separately
# Test: Binding affinity to 5'-FAM/3'-TAMRA labeled c-kit2 26-mer G-quadruplex DNA (unknown origin) assessed as change in melting temperature at 4 uM after 12 hrs by TR-FRET assay
# Conditions: not given
# How it was run: as §3
row,ΔTm,Structure (SMILES)
1,8.04 °C,N=C(N)c1ccc(/N=N/Nc2cccc(C#Cc3ccccn3)c2)cc1
2,7.68 °C,C#Cc1ccccc1N/N=N/c1ccc(C(=N)N)cc1
3,5.48 °C,C#Cc1cccc(N/N=N/c2ccc(C(=N)N)cc2)c1

# Tested on: not listed separately
# Test: Binding affinity to 5'-FAM/3'-TAMRA labeled k-RAS21R 21-mer G-quadruplex DNA (unknown origin) assessed as change in melting temperature at 4 uM after 12 hrs by TR-FRET assay
# Conditions: not given
# How it was run: as §3
row,ΔTm,Structure (SMILES)
1,13.2 °C,N=C(N)c1ccc(/N=N/Nc2cccc(C#Cc3ccccn3)c2)cc1
2,4.2 °C,C#Cc1ccccc1N/N=N/c1ccc(C(=N)N)cc1
3,7.1 °C,C#Cc1cccc(N/N=N/c2ccc(C(=N)N)cc2)c1

row,Structure (SMILES),ΔTm
1,C[n+]1ccc(-c2c3nc(c(-c4cc[n+](C)cc4)c4ccc([nH]4)c(-c4cc[n+](C)cc4)c4ccc([nH]4)c(-c4cc[n+](C)cc4)c4nc2C=C4)C=C3)cc1,46.7 °C

# Tested on: not listed separately
# Test: Binding affinity to 5'-FAM/3'-TAMRA labeled 26-mer duplex DNA (unknown origin) assessed as change in melting temperature at 4 uM after 12 hrs by TR-FRET assay
# Conditions: not given
row,ΔTm,Structure (SMILES)
1,< 5 °C,N=C(N)c1ccc(/N=N/Nc2cccc(C#Cc3ccccn3)c2)cc1
2,< 5 °C,C#Cc1ccccc1N/N=N/c1ccc(C(=N)N)cc1
3,< 5 °C,C#Cc1cccc(N/N=N/c2ccc(C(=N)N)cc2)c1

row,Structure (SMILES),ΔTm
1,C[n+]1ccc(-c2c3nc(c(-c4cc[n+](C)cc4)c4ccc([nH]4)c(-c4cc[n+](C)cc4)c4ccc([nH]4)c(-c4cc[n+](C)cc4)c4nc2C=C4)C=C3)cc1,< 5 °C

# Tested on: not listed separately
# Test: Antiproliferative activity against human OVCAR3 cells after 72 hrs by WST-1 assay
# Assay type: functional
# Conditions: OVCAR-3, 72 h
# How it was run: (§4)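 Cells seeded in 96-well plates the afternoon before treatment, at numbers keeping them in log-phase growth; about 18 h later, compounds semi-serially diluted in DMSO then growth medium and added. Incubation 72 h, then WST-1 added and plates read after 4 more hours at 37 °C. GI50 derived from curve fits; viability expressed relative to DMSO control.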
row,Structure (SMILES),GI50
1,N=C(N)c1ccc(/N=N/Nc2cccc(C#Cc3ccccn3)c2)cc1,10.7 µM
2,C#Cc1ccccc1N/N=N/c1ccc(C(=N)N)cc1,> 25 µM
3,C#Cc1cccc(N/N=N/c2ccc(C(=N)N)cc2)c1,16.8 µM

# Tested on: not listed separately
# Test: Antiproliferative activity against human PC3 cells after 72 hrs by WST-1 assay
# Assay type: functional
# Conditions: PC-3, 72 h
# How it was run: as §4
row,Structure (SMILES),GI50
1,N=C(N)c1ccc(/N=N/Nc2cccc(C#Cc3ccccn3)c2)cc1,10.4 µM
2,C#Cc1ccccc1N/N=N/c1ccc(C(=N)N)cc1,> 50 µM
3,C#Cc1cccc(N/N=N/c2ccc(C(=N)N)cc2)c1,18 µM

# Tested on: MDA-MB-231
# Test: Antiproliferative activity against human MDA-MB-231 cells after 72 hrs by WST-1 assay
# Assay type: functional
# Conditions: MDA-MB-231, 72 h
# How it was run: as §4
row,GI50,Structure (SMILES)
1,14.4 µM,N=C(N)c1ccc(/N=N/Nc2cccc(C#Cc3ccccn3)c2)cc1
2,23.2 µM,C#Cc1ccccc1N/N=N/c1ccc(C(=N)N)cc1
3,20.5 µM,C#Cc1cccc(N/N=N/c2ccc(C(=N)N)cc2)c1

# Target: Telomerase reverse transcriptase (Homo sapiens) (UniProt O14746)
# Conditions: MDA-MB-231, 25 uM
row,Structure (SMILES),inhibition
1,C[n+]1ccc(-c2c3nc(c(-c4cc[n+](C)cc4)c4ccc([nH]4)c(-c4cc[n+](C)cc4)c4ccc([nH]4)c(-c4cc[n+](C)cc4)c4nc2C=C4)C=C3)cc1,60%

# Target: Telomerase reverse transcriptase (Homo sapiens) (UniProt O14746)
# Conditions: MDA-MB-231, 25 uM
# Remark: another data set of the same source
row,Structure (SMILES),inhibition
1,C[n+]1ccc(-c2c3nc(c(-c4cc[n+](C)cc4)c4ccc([nH]4)c(-c4cc[n+](C)cc4)c4ccc([nH]4)c(-c4cc[n+](C)cc4)c4nc2C=C4)C=C3)cc1,80%

# From ChEMBL document CHEMBL3826936, “Alkyne-substituted diminazene as G-quadruplex binders with anticancer activities” (Eur J Med Chem, 2016)
